Measured values taken from ChEMBL document CHEMBL2034852, “Flacourtosides A-F, phenolic glycosides isolated from Flacourtia ramontchi” (J Nat Prod, 2012).
Activity calls are given as the source filed them. No cut-off for these calls is given here.

What was measured:
[1] = (§1) Cytotoxicity against African green monkey Vero cells after 6 to 7 days by MTS assay; assay type: cell-based; conditions: chlorocebus sabaeus, Vero cells
Method in brief: (§2)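 Vero cells (subcultured 1:4, grown 7 days) seeded at 25 000 cells per well with serial compound dilutions in MEM Rega3 with 2% FCS, L-glutamine and bicarbonate. Incubated 6−7 days at 37 °C, 5% CO2. Medium then replaced with 5% MTS in phenol red-free medium for 1.5 h, A498 read. CC50 taken from dose−response curves as % of controls; multiple independent experiments.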

[2] = Inhibition of Dengue virus NS5 polymerase assessed as inhibition of radiolabeled guanosine incorporation into homopolymeric cytosine RNA template by liquid scintillation counting
Method in brief: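 DENV-2 NS5 polymerase, produced and purified by a prior method, assayed by radiolabeled guanosine incorporation on a homopolymeric cytosine RNA template. IC50 fitted by % enzyme activity = 100/[…], with I the inhibitor concentration; 3′-deoxy-GTP served as reference.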

Chikungunya virus = experiment: Antiviral activity against Chikungunya virus infected in Vero cells assessed as inhibition of virus-induced cytopathic effect after 6 to 7 days by MTS assay; assay type: functional, cell-based
Vero = experiment: as §1; assay type: cell-based; conditions: chlorocebus sabaeus, vero; method in brief: as §2

Compound	CC50 [1]	IC50 [2]	Activity (Chikungunya virus)	Activity (Vero)
C=C(C)[C@@H]1CC[C@]2(C(=O)O)CC[C@]3(C)[C@H](CC[C@@H]4[C@@]5(C)CC[C@H](OC(=O)/C=C/c6ccc(O)c(O)c6)C(C)(C)[C@@H]5CC[C@]43C)[C@@H]12	6.9 µM	0.85 µM		
Nc1nc2c(ncn2[C@@H]2O[C@H](COP(=O)(O)OP(=O)(O)OP(=O)(O)O)C[C@H]2O)c(=O)[nH]1		0.02 µM		
O=Cc1cc(O)ccc1O[C@@H]1O[C@H](COC(=O)c2ccccc2)[C@@H](O)[C@H](O)[C@H]1O [FLACOURTOSIDE B]		71.1 µM	inactive	
O=Cc1cc(O)ccc1O[C@@H]1O[C@H](COC(=O)c2ccccc2)[C@@H](O)[C@H](O[C@@H]2O[C@H](COC(=O)c3ccccc3)[C@@H](O)[C@H](O)[C@H]2O)[C@H]1O [FLACOURTOSIDE C]		23.8 µM	inactive	
O=C(OC[C@H]1O[C@@H](Oc2ccc(O)cc2COC(=O)C2(O)CC(=O)[C@@H](O)[C@@H](O)[C@H]2O)[C@H](OC(=O)c2ccccc2)[C@@H](O)[C@@H]1O)c1ccccc1 (some centres undefined) [FLACOURTOSIDE D]		35.5 µM	inactive	
O=C(OC[C@H]1O[C@@H](Oc2ccc(O)cc2COC(=O)[C@@]2(O)[C@H](O)C=CC(=O)[C@@H]2O)[C@H](O)[C@@H](OC(=O)c2ccccc2)[C@@H]1O)c1ccccc1 [FLACOURTOSIDE E]		13.4 µM	inactive	Non-toxic
O=C(OC[C@H]1O[C@@H](Oc2ccc(O)cc2COC(=O)[C@@]2(O)[C@H](O)C=CC(=O)[C@@H]2OC(=O)c2ccccc2)[C@H](OC(=O)c2ccccc2)[C@@H](O)[C@@H]1O)c1ccccc1 [FLACOURTOSIDE F]		39.8 µM	inactive	
O=C(OC[C@H]1O[C@@H](Oc2ccc(O)cc2COC(=O)c2ccccc2O)[C@H](O)[C@@H](O)[C@@H]1O)c1ccccc1 [ITOSIDE H]		37.8 µM		
O=C(OC[C@H]1O[C@@H](Oc2ccc(O)cc2CO)[C@H](O)[C@@H](O)[C@@H]1O)c1ccccc1 [POLIOTHYRSOSIDE]		> 50 µM		
O=C(OC[C@H]1O[C@@H](Oc2ccc(O)cc2COC(=O)c2cccc(O)c2O)[C@H](OC(=O)c2ccccc2)[C@@H](O)[C@@H]1O)c1ccccc1 [SCOLOCHINENOSIDE D]		9.5 µM		Non-toxic
O=C(OC[C@H]1O[C@@H](Oc2ccc(O)cc2COC(=O)[C@@]2(O)[C@H](O)C=CC(=O)[C@@H]2O)[C@H](OC(=O)c2ccccc2)[C@@H](O)[C@@H]1O)c1ccccc1 [XYLOSMIN]		24.3 µM		
